Assay results as given in PubChem BioAssay AID2097 (Broad Institute, 2009).
Out of some 300,000 compounds screened, about 120 (0.04%) were called active.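 Rule for the calls: active = more than half of replicate wells score below -50%, meaning over 50% inhibition versus plate controls; inconclusive = some replicates but at most half score below -50%; inactive = no replicate scores below -50%.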 This excerpt belongs to a sample that is enriched for actives.

target: Glycogen synthase kinase-3 beta (Homo sapiens) (UniProt P49841); assay: human GSK3beta kinase inhibitors, primary screen, biochemical, cell-free homogeneous, HTS (AID 2097); conditions: GST-GSK3beta kinase, ADP-Glo luminescence, 60 min; at 10 µM; stronger effect = lower value;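 note: 0% = median DMSO wells and -100% = median GW8510 positive control wells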
Sequence (P49841 whole entry, looked up): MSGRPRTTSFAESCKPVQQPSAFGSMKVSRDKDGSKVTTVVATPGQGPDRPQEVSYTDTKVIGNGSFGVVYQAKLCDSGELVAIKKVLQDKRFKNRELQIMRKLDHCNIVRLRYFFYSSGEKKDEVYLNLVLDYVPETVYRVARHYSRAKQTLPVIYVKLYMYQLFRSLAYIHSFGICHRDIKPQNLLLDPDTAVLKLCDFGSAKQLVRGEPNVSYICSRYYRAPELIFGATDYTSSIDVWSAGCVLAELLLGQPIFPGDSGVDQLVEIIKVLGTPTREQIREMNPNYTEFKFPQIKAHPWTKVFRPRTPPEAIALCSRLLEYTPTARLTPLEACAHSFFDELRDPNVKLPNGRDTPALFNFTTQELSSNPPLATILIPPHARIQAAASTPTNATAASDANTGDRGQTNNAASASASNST
In short: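 Assay system: GST-tagged human GSK3beta kinase, cell-free; Input: 1.6 ng GSK3beta; Medium: Tris/MgCl2 kinase buffer; Timing: 60 min enzyme reaction, room temperature; Signal: ADP-Glo luminescence quantifying ADP generated by kinase; Evaluation: score relative to plate controls; Benchmarks: DMSO neutral wells and GW8510 at 20 µM as positive.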

Activity score (negative = inhibition), inactive:
CN1CCN(S(=O)(=O)c2ccc(Nc3ccc(F)cc3)nc2)CC1 2.53%
C=CCc1cccc(/C=N/NC(=O)COc2ccc(-n3cnnn3)cc2)c1O -4.1%
CCc1noc(C)c1C(=O)N1CCCSC1=Nc1ccccc1OC 3.72%
O=[N+]([O-])c1ccc(NCCCN2CCOCC2)c(Cl)c1 -5.04%
C=CCN1CCN(C(=O)CCCc2ccccc2)CC1 3.12%
COc1ccccc1C(=O)N(C1=NC(C)CS1)c1ccc(Cl)cc1 (stereo unspecified) 6.2%
Cc1ccc(S(=O)(=O)/N=S(\C)C(C)C)cc1 (stereo unspecified) -3.78%
O=C(NCc1ccco1)C1CCCN1S(=O)(=O)c1ccccc1C(F)(F)F (stereo unspecified) 1.38%
Nc1nonc1-n1nnc(C(=O)N/N=C/c2ccccc2O)c1CN1CCCC1 -36.9%
COCCn1c(SCC(=O)Nc2ccccc2F)nc2c(c1=O)SCC2 0.573%
Nc1nc(CC(=O)CSc2ccc(Cl)cc2)nc(Nc2ccc(F)cc2)n1 0.55%
COC(=O)c1ccc2c(C(C)(C)O)c(C(C)(C)O)[nH]c2c1 0.923%
CCN(CC)S(=O)(=O)c1ccc2c3c(cccc13)C(=O)S2 -2.37%
O=C1CCN(CCc2ccccc2)CCN1CCOc1ccccc1 3.91%
CCC(C)(C)NC(=O)C(c1cccc(OC)c1OC)N(CC(C)C)C(=O)CCC(=O)Nc1cc(C)on1 (stereo unspecified) -2.19%
CC(OC(=O)c1ccc(S(=O)(=O)N2CCOCC2)cc1)c1ccccc1 (stereo unspecified) -0.509%
COc1ccc([N+](=O)[O-])cc1NC(=O)COC(=O)/C=C/c1ccco1 1.89%
COc1ccc(CCC(C)N2CCc3ccccc3C2)cc1 (stereo unspecified) 3.34%
CC(=O)Nc1cccc(C(=O)OCC(=O)c2ccc3c(c2)OCO3)c1 0.7%
COCc1ccc(C(=O)N2CCc3c([nH]c4ccccc34)C2c2ccccn2)s1 (stereo unspecified) 1.6%
COc1ccc(CCc2nc(-c3cccs3)no2)cc1 2.12%
CSCCNCc1cn(-c2ccc(F)cc2F)nc1-c1ccccc1C 6.14%
O=[N+]([O-])c1ccccc1S(=O)(=O)Nc1cccc2cccnc12 0.31%
Cc1ccc(OCCNC(=O)CNC(=O)c2ccc(C)c(C)c2)cc1 -1.65%
COc1nc(Oc2ccc(=O)n(C)n2)nc(N(C)C)n1 0.382%
O=C1C(=O)N(CCCN2CCOCC2)C(c2ccc([N+](=O)[O-])cc2)/C1=C(\O)c1ccc2c(c1)OCCO2 (stereo unspecified) 1.45%
